This note sets out measurements from ChEMBL document CHEMBL1149362, “Diphenyl phosphonate inhibitors for the urokinase-type plasminogen activator: optimization of the P4 position” (J Med Chem, 2006).

The species named for assay [1] is Homo sapiens. In words: Selectivity index, IC50 for human plasmin/IC50 for human uPA.
In assay [2] the target is Thrombin and urokinase-type plasminogen activator (Homo sapiens) (UniProt P00734+P00749). As to the kind of experiment: Selectivity index, IC50 for human thrombin/IC50 for human uPA. The format is protein assay.
Assay [3] can be described thus: Inhibition of bovine trypsin. Set-up: species or system Bos taurus. Put shortly: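 Bovine trypsin, approx. 5 mU, is preincubated with inhibitor for 15 min at 37 °C. BAPNA substrate is then added at 425 µM (Km 1 mM) in Tris pH 8.2. The pNA release rate is read at 405 nm, duplicate wells, and IC50 comes from a four-parameter logistic fit.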
Assay [4] is described as follows: Selectivity index, IC50 for bovine trypsin/IC50 for human uPA.
The target of assay [5] is Coagulation factor X (Bos taurus) (UniProt P00743). In words: Inhibition of bovine F10a at 125 uM.
The species named for assay [6] is Homo sapiens. As to the kind of experiment: Selectivity index, IC50 for recombinant tPA/IC50 for human uPA.
In assay [7] the target is T1, Urokinase-type plasminogen activator (Homo sapiens, UniProt P00749). In words: Inhibition of human uPA.
The target in another assay is Plasminogen (Homo sapiens, UniProt P00747). In words: Inhibition of human plasmin. Put shortly: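 Plasmin from human plasma, approx. 5 mU, in Tris pH 7.4, with a 15-min 37 °C inhibitor preincubation. […] Initial rate is read at 405 nm, in duplicate, and IC50 is obtained by four-parameter logistic fitting.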
The target of assay [8] is T1, Urokinase-type plasminogen activator. In words: Inhibition of mouse uPA. To be noted: target entry is the homologue from another species.
A further assay has as its target Prothrombin (Homo sapiens, UniProt P00734). As to the kind of experiment: Inhibition of human thrombin. Put shortly: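 Thrombin from human plasma, approx. 5 mU, in Tris pH 8.3, with a 15-min 37 °C inhibitor preincubation. […] Initial rate is read at 405 nm, duplicates, and IC50 is obtained by four-parameter logistic fitting.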
Assay [9] has as its target Tissue-type plasminogen activator (Homo sapiens, UniProt P00750). In words: Inhibition of recombinant tPA. Put shortly: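 Recombinant tPA, approx. 5 mU, in Tris pH 8.3, is preincubated with inhibitor for 15 min at 37 °C. S-2288 is then added at 1.25 mM (Km 1 mM). Absorbance change is read at 405 nm, in duplicate, and IC50 comes from a four-parameter logistic fit.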

Assay [10] in a line: Selectivity for mouse uPA over plasmin.
The target of assay [11] is Coagulation factor X (Bos taurus) (UniProt P00743). As to the kind of experiment: (§1) Inhibition of bovine F10a at 250 uM.
Assay [12] in a line: Selectivity for mouse uPA over tPA.
The target in assay [13] is T2, Coagulation factor X (Bos taurus, UniProt P00743). Described as §1.
Assay [14] in a line: Selectivity index, IC50 for bovine F10a/IC50 for human uPA.
Assay [15] addresses T2, Coagulation factor X. In words: Inhibition of bovine F10a.

Sequence of Plasminogen (P00747 97-580 limits assumed): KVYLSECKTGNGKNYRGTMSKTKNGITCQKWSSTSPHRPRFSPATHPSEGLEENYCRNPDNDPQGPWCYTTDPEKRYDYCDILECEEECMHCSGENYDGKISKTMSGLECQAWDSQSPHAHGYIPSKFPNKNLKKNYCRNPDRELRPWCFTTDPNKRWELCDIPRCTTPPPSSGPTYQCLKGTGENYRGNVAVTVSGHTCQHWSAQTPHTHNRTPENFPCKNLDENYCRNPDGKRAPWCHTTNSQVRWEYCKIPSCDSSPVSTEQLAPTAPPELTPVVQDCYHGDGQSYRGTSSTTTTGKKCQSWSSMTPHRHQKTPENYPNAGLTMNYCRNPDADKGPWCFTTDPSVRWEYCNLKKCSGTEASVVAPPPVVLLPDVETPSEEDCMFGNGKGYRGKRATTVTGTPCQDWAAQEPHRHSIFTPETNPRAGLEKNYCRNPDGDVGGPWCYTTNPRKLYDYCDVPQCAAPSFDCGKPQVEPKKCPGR
Sequence of Plasminogen (P00747 581-810 limits assumed): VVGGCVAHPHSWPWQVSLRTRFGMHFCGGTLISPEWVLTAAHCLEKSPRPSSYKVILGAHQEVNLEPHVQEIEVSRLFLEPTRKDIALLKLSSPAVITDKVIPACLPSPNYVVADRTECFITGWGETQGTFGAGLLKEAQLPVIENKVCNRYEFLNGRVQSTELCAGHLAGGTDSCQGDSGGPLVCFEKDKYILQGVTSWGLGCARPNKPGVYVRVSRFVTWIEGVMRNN
Sequence of Tissue-type plasminogen activator (P00750 whole entry): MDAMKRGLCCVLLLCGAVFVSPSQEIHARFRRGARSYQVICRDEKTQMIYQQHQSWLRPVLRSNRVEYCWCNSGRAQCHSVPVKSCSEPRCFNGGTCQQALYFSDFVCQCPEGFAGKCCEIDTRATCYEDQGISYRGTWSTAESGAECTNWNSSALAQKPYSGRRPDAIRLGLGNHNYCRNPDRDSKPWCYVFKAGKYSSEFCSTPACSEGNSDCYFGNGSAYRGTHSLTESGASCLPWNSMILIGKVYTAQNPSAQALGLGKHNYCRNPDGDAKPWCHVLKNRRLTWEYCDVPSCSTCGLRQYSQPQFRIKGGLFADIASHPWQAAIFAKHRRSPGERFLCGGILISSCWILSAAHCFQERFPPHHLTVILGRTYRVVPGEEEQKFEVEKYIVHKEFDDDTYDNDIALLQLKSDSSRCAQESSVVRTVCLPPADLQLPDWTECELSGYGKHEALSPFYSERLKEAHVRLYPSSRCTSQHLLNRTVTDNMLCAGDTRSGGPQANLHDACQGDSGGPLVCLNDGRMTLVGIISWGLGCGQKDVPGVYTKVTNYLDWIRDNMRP
T2 sequence (P00743 41-180 limits assumed): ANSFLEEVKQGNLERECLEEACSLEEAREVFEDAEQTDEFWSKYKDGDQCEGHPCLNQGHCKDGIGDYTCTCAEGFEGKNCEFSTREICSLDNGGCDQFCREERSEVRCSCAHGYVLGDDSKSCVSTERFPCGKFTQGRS
T2 sequence (P00743 234-492 limits assumed): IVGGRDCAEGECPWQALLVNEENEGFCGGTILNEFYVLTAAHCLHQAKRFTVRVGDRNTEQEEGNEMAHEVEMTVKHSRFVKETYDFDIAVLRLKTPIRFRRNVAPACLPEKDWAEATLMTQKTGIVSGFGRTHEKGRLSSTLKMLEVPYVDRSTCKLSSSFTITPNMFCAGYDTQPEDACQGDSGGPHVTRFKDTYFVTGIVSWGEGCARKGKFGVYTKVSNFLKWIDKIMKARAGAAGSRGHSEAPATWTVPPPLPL
Sequence of Coagulation factor X (Bos taurus) (P00743 41-180 limits assumed): as the sequence (P00743 41-180 limits assumed) above
Sequence of Coagulation factor X (Bos taurus) (P00743 234-492 limits assumed): as the sequence (P00743 234-492 limits assumed) above

Usually IC50 stands for the concentration at which inhibition is half-maximal. In general, inhibition refers to the change of the read-out against control, counted positive when it falls. A high value points to strong suppression. In the case of `C[C@H](NC(=O)[C@@H](CO)NC(=O)OCc1ccccc1)C(=O)NC(Cc1ccc(NC(=N)N)cc1)P(=O)(Oc1ccccc1)Oc1ccccc1` (stereo not given in full), the Selectivity index in the assay filed under Homo sapiens [1] was 470; in [2], 4700; in assay [4], 70; in the assay filed under Homo sapiens [6], 1000. Further, in assay [3], inhibition was half-maximal at 0.3 µM (IC50). This compound gave an inhibition in [5] of 43%.
Take `CC(=O)Nc1ccc(OP(=O)(Oc2ccc(NC(C)=O)cc2)C(Cc2ccc(N=C(N)N)cc2)NC(=O)[C@H](C)NC(=O)[C@@H](CO)NC(=O)OCc2ccccc2)cc1` (stereo not given in full): the IC50 is 0.0067 µM in assay [7]; 0.9 µM at Plasminogen; 0.41 µM in [8]; 1.5 µM at Prothrombin; 6.4 µM in assay [9].
In the case of `CC(=O)Nc1ccc(OP(=O)(Oc2ccc(NC(C)=O)cc2)C(Cc2ccc(NC(=N)N)cc2)NC(=O)[C@H](C)NC(=O)[C@@H](CO)NC(=O)OCc2ccccc2)cc1` (stereo not given in full), the Selectivity index worked out at 130 in the assay listed under Homo sapiens [1], 200 in [2], 30 in assay [4] and 1000 in the assay listed under Homo sapiens [6]. Also, the Selectivity ratio in [10] and in assay [12] was 5 in each case. Further, the inhibition in assay [11] is 58%. The IC50 in [3] is 0.2 µM.
Take `C[C@H](NC(=O)[C@@H](CO)NC(=O)c1cccs1)C(=O)NC(Cc1ccc(N=C(N)N)cc1)P(=O)(Oc1ccccc1)Oc1ccccc1` (stereo not given in full): the IC50 against Coagulation factor X [13] turned out to be 250 µM; in [7], 0.0069 µM; against Plasminogen, 10 µM; against Prothrombin, 35 µM; in assay [9], 13 µM.
Turning to `C[C@H](NC(=O)[C@@H](CO)NS(=O)(=O)c1ccc(Br)cc1)C(=O)NC(Cc1ccc(NC(=N)N)cc1)P(=O)(Oc1ccccc1)Oc1ccccc1` (stereo not given in full), the Selectivity index in the assay filed under Homo sapiens [1] was 136; in assay [2], 451; in assay [4], 36; in assay [14], 9000; in the assay filed under Homo sapiens [6] it was 560. Also, the IC50 stood at 0.0066 µM in assay [7]; 0.24 µM in [3]; 0.9 µM against Plasminogen; 2.98 µM on Prothrombin; 58 µM against Coagulation factor X [15]; 3.7 µM in [9].
